System: MS2 coat protein
Assay: apparent Kd, MS2 coat protein; higher = weaker binding; RNA-MaP array; FMN 200 µM where present
Procedure, shortened: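 Green signal was scaled to red-channel RNA signal and control-cluster median Fmax, and the apparent Kd was taken as the median of filtered per-cluster binding-curve fits. The binding series used SNAP-549-labelled MS2 coat protein from 0.7 or 1.5 nM, doubling to 3 µM, on designs transcribed by stalled E. coli RNA polymerase on Illumina sequencing-chip clusters. Each series ran without and then with constant ligand in 100 mM Tris-HCl pH 7.5, 80 mM KCl, 4 mM MgCl2, BSA, DTT, yeast tRNA and Tween-20.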

[1] = designed as: OFF switch for flavin mononucleotide, no ligand
[2] = ligand present: flavin mononucleotide, designed as: OFF switch for flavin mononucleotide
[3] = designed as: ON switch for flavin mononucleotide, no ligand
[4] = ligand present: flavin mononucleotide, designed as: ON switch for flavin mononucleotide

**Q.** For “CUAUUACGAGGAUAUGAUUUAAAUAACAUGAGGAUCACCCAUGUUUUUACGUUAUUAUGUUCAGAAGGCGUAUUGU”, which “apparent Kd” value [1] is on record?
**A.** 26.5 nM

**Q.** And the “apparent Kd” value [2]?
**A.** 19.4 nM

**Q.** “AAAAUCUAUAGAGGAUAUCCAUACACUGCAUACGGAGAAGGCUAACAAUCAUGAGGACAUGAGGAUCACCCAUGUUGUGACCAU” was tested. Which “apparent Kd” value [3] did it give?
**A.** 19.9 nM

**Q.** And the “apparent Kd” value [4]?
**A.** 13.6 nM

**Q.** With “UGGUACUAGGGAGGAUAUGGGAAGAUACAUGAGGAUCACCCAUGUUUAAGAAUGCCGAGAGGCAACUAGAAGGCCCUAGUAACU” as the sequence, how does the “apparent Kd” value [3] read?
**A.** 461 nM

**Q.** And the “apparent Kd” value [4]?
**A.** 20.2 nM

**Q.** What does the source list for “CAUUGACAUGAGGAUCACCCAUGUCAGGAUAUGCUUCAUGACACGAAAGUGUCAUGAAGCAGAAGGGACAUGCC”?
**A.** apparent Kd [1]: 19.4 nM; apparent Kd [2]: 31.8 nM

**Q.** With “GAUAGGAAGUAAGGAUAUAGACAUGAGGAUCACCCAUGUCUGUGCCGCGUGGAUGAAGGGAGUGUCUAGAAGGUACUGCUCUGU” as the sequence, how does the “apparent Kd” value [1] read?
**A.** 15.5 nM

**Q.** And the “apparent Kd” value [2]?
**A.** 7.5 nM

**Q.** Which “apparent Kd” value [1] does the source give for “UAAAUGUGAGGAUAUCAGGUGUGCUAGAAUACUGGUACAUCUGAGAAGGCACAUGAGGAUCACCCAUGUUCCUU” here?
**A.** 16.4 nM

**Q.** And the “apparent Kd” value [2]?
**A.** 41 nM

**Q.** How did the “apparent Kd” value [3] turn out when “UGGUACAUGGGAGGAUAUCCUCAAGAACAUGAGGAUCACCCAUGUAAUUAUAAGCCGAAAGGCAUGGAGAAGGCCCAUGUACCU” was run?
**A.** 66.4 nM

**Q.** What about the “apparent Kd” value [4] of the same sequence?
**A.** 16 nM

**Q.** For “AAAAAUAGAGGAUAUACAUGAAAAAAAAAAAAAAAAAAAAAACAUGAGGAUCACCCAUGUAGAAGGCUAAAAAA”, which “apparent Kd” value [1] is on record?
**A.** 45.3 nM

**Q.** What about the “apparent Kd” value [2] of the same sequence?
**A.** 30.3 nM

**Q.** For “GUGGCAUACUGAGGAUAUUCAUAUAAUAAAUAAACAUGAGGAUCACCCAUGUGGCGAAAGCCUUGGGAGAAGGCAGAAUGCUAC”, which “apparent Kd” value [3] is on record?
**A.** 521 nM

**Q.** And the “apparent Kd” value [4]?
**A.** 46.7 nM

**Q.** What does the source list for “AGUUAAUAUCGAGGAUAUAAGUCUAAGACAUGAGGAUCACCCAUGUGUGUCUUAGAAGGCGAUAUUAACAGCAUGUUACAUGCA”?
**A.** apparent Kd [3]: 48.3 nM; apparent Kd [4]: 8.07 nM

**Q.** With “CGCUAAUAAAUAGUAAUAAUUGUACAGGAUAUGUUACAUGAGGAUCACCCAUGUAUUGGGUAAGAACAGAAGGGUAUAUUAGCG” as the sequence, how does the “apparent Kd” value [1] read?
**A.** 433 nM

**Q.** And the “apparent Kd” value [2]?
**A.** 229 nM

**Q.** Which results are given for “CCGUCCUGAGGAUAUCCACCCUCAUACAUGAGGAUCACCCAUGUUCACCUUUGGGUUCCCGGAGAAGGCAGUUUUC”?
**A.** apparent Kd [1]: 80.2 nM; apparent Kd [2]: 109 nM

**Q.** Which results are given for “AUCGGAAUGUAGAAGGGUGACAUGAGGAUCACCCAUGUUCAAAUGCGUUUUUCGGUAAUUGAUCCACAGGAUAUACUGUCCGUG”?
**A.** apparent Kd [3]: 631 nM; apparent Kd [4]: 485 nM

**Q.** With “AACUGACGACAUCAGUUGCGUAGGCAGGAUAUACAUGAGGAUCACCCAUGUGCAUGAUGCUACGAGUAGAAGGGCCGAGGCGAU” as the sequence, how does the “apparent Kd” value [1] read?
**A.** 6.77 nM

**Q.** And the “apparent Kd” value [2]?
**A.** 13.4 nM

**Q.** “UUGUUACAUGAGGAUCACCCAUGUGAGGAUAUGGUUCGGUACUGUCCUGUCGCGUACUCCAGAAGGCACGUGUU” was tested. Which “apparent Kd” value [1] did it give?
**A.** 30.8 nM

**Q.** What about the “apparent Kd” value [2] of the same sequence?
**A.** 37.4 nM

**Q.** For “UGGACCGAGCUGUCGGUUGACUCUAAGGAUAUGACAUGAGGAUCACCCAUGUGGGAUCUAAAUUGUCAGAAGGUGGGUUCUGGG”, which “apparent Kd” value [1] is on record?
**A.** 95 nM

**Q.** What about the “apparent Kd” value [2] of the same sequence?
**A.** 51 nM

**Q.** For “CUUAUUUUCGAAGGAUAUGGAUACAUGAGGAUCACCCAUGUAUAAAAUGAGAUCUAUUAUAUGAUCCAGAAGGUCGUUGUUUAU”, which “apparent Kd” value [1] is on record?
**A.** 33.4 nM

**Q.** And the “apparent Kd” value [2]?
**A.** 59.2 nM

**Q.** Which “apparent Kd” value [1] does the source give for “UAUGUUGUUGUGAGGAUAUACUUAGUUUGACCGUAGUAGAAGGCACAUGAGGAUCACCCAUGUAGAUGCUUGGU” here?
**A.** 5.75 nM

**Q.** What about the “apparent Kd” value [2] of the same sequence?
**A.** 10.8 nM

**Q.** What does the source list for “GGAGAACAUGAGGAUCACCCAUGUGGAUGGGCGCUAGGAUAUGCGAGAGGGUGAAGAGAAGCAGAAGGAGUGGAUA”?
**A.** apparent Kd [3]: 141 nM; apparent Kd [4]: 142 nM

**Q.** With “ACGUGUCGUGUAGGAUAUGACACAGGAAACUGGUCAGAAGGACAUGAGGAUCACCCAUGUAGAGUGUGUUAGGAUGACGUAUGC” as the sequence, how does the “apparent Kd” value [1] read?
**A.** 51.9 nM

**Q.** And the “apparent Kd” value [2]?
**A.** 199 nM

**Q.** Which “apparent Kd” value [3] does the source give for “CAAUAUAACACAGGAUAUGUCUCGUUUACAUGAGGAUCACCCAUGUCCGAAACAGAAGGGUGACCCGAUAUAGGACGUUGGGUG” here?
**A.** 56.3 nM

**Q.** And the “apparent Kd” value [4]?
**A.** 18 nM

**Q.** How did the “apparent Kd” value [1] turn out when “GCCUGCCGUGGCACGGUAGCACCGGAGGAUAUCCGCGUCGGUCAUGACAUGAGGAUCACCCAUGUGGAGAAGGCUGGUUUGUCC” was run?
**A.** 10.8 nM

**Q.** What about the “apparent Kd” value [2] of the same sequence?
**A.** 21.2 nM

**Q.** How did the “apparent Kd” value [1] turn out when “GGAUGUGUGUAAGGAUAUGCAUCACUGAGAAAUUUAGUGAGGAAGAUCACAUGAGGAUCACCCAUGUAGAAGGUACACACGUGG” was run?
**A.** 10.8 nM

**Q.** What about the “apparent Kd” value [2] of the same sequence?
**A.** 52.7 nM

**Q.** For “GUGGUGCGUAUACGUGGAUGUACAUGAGGAUCACCCAUGUAAGAGGAUAUGCGGAUACUAGCUCAGCAGAAGGCUUACAAAUGA”, which “apparent Kd” value [1] is on record?
**A.** 23.1 nM

**Q.** What about the “apparent Kd” value [2] of the same sequence?
**A.** 92.1 nM

**Q.** How did the “apparent Kd” value [1] turn out when “GUUUCGUGAGGAUAUGUGGCUUCGAUCGUGCGAAAGAGGCUACAGAAGGCACAUGAGGAUCACCCAUGUUCCUC” was run?
**A.** 38.2 nM

**Q.** And the “apparent Kd” value [2]?
**A.** 536 nM

**Q.** What does the source list for “GGACAUGUCGUUUACAUGAGGAUCACCCAUGUCGAUAGACAUGAGGAUAUCGAUACAAAUUGUAUCGAGAAGGCAUGCAUGUCC”?
**A.** apparent Kd [3]: 91.2 nM; apparent Kd [4]: 23.5 nM

**Q.** “UUAUGGUUCAAGAAGGAUGUAUUUGACUUGUACAUAGGAUAUUGUUAUAUUGUUAAUUAUUGUAACAUGAGGAUCACCCAUGUA” was tested. Which “apparent Kd” value [3] did it give?
**A.** 7.84 nM

**Q.** And the “apparent Kd” value [4]?
**A.** 7.77 nM

**Q.** How did the “apparent Kd” value [1] turn out when “GAUUCGGGAGGAUAUACAUGAGGAUCACCCAUGUGUUUUUUGUGUGUUAUGUUAUCGUGUAGAAGGUUUGGGUC” was run?
**A.** 144 nM

**Q.** And the “apparent Kd” value [2]?
**A.** 203 nM

**Q.** “UCUGCCGCCGUGAGGAUAUGCCCAAAUAAAAGCGGGCAGAAGGCACAUGAGGAUCACCCAUGUCCCGCGGUUUU” was tested. Which “apparent Kd” value [1] did it give?
**A.** 15.8 nM

**Q.** What about the “apparent Kd” value [2] of the same sequence?
**A.** 38.4 nM

**Q.** How did the “apparent Kd” value [3] turn out when “GUGGUCAGACAUGAGGAUCACCCAUGUGGAAUAAAUAAGGAGAAGGAUAUGGAAUAUAGGAUAUACCAGAAGGUCUGGUUGGUG” was run?
**A.** 79 nM

**Q.** And the “apparent Kd” value [4]?
**A.** 90.7 nM

**Q.** With “CAUCAAAGAAUACCAGGGCAUUAAUGAGAAGGCCAACCACAUGAGGAUCACCCAUGUACGGGAGUGGAGGAUAUCAGUGGGCCG” as the sequence, how does the “apparent Kd” value [3] read?
**A.** 52.5 nM

**Q.** And the “apparent Kd” value [4]?
**A.** 6.43 nM

**Q.** What does the source list for “CGCUGUAACGCAGGAUAUGCAUUGGAUUACAAUGCAGAAGGGCGAUUACAUGAGGAUCACCCAUGUGUAAACAGUGAAGAAGAG”?
**A.** apparent Kd [3]: 220 nM; apparent Kd [4]: 41.2 nM

**Q.** What does the source list for “GGGUCAACAUGAGGAUCACCCAUGUAGGAUAUCGCUAUUGUAAUCAUGAAACAUGAUUACAAUAGCGAGAAGGACAUAUGUCCC”?
**A.** apparent Kd [1]: 9 nM; apparent Kd [2]: 11.8 nM

**Q.** What does the source list for “GUCAGCCCGUGAGGAUAUACAACACUGCUUCGGCAGUGUAUUAAGAUCACAUGAGGAUCACCCAUGUAGAAGGCACGAGCUGAU”?
**A.** apparent Kd [1]: 13.1 nM; apparent Kd [2]: 266 nM

**Q.** Which “apparent Kd” value [2] does the source give for “CGGGCUGCUGUGAGGAUAUGCCUGUGGGUGCGUGGGUAGAAGGCACAUGAGGAUCACCCAUGUCCUGCAGCUCG” here?
**A.** 717 nM

**Q.** What does the source list for “ACAUGUAAUGUAGGAUAUUUUACACAUGAGGAUCACCCAUGUGACCAGAGGCUUUGCUAUGAGUAAAAGAAGGGUAUGUACAUG”?
**A.** apparent Kd [1]: 61.8 nM; apparent Kd [2]: 60.4 nM

**Q.** “GUAUAUAGUGUGAGGAUAUGCUGGUCCUUGGAUCAGCAGAAGGCACAUGAGGAUCACCCAUGUAGUUUAUUAUU” was tested. Which “apparent Kd” value [1] did it give?
**A.** 25 nM

**Q.** And the “apparent Kd” value [2]?
**A.** 80.3 nM

**Q.** With “GCAGCUAAUAUUAUACAUGAGGAUCACCCAUGUUACAUGAGUAAGGAUAUUGAUGAUUAUAUAAACAAGAAGGUACGUAGCUGC” as the sequence, how does the “apparent Kd” value [3] read?
**A.** 15.7 nM

**Q.** And the “apparent Kd” value [4]?
**A.** 7.49 nM

**Q.** Which results are given for “AUGUUACAUGAGGAUCACCCAUGUGAGGAUAUGUGUACUGGUAAAAAAGUGUUUGGCCACAGAAGGCAUUUGGG”?
**A.** apparent Kd [1]: 50.4 nM; apparent Kd [2]: 148 nM

**Q.** For “GGUGAAUGAACAUGAGGAUCACCCAUGUCCAGGAAACUGAAUGAGGAUAUCCAUAGCAAAGCUAUGGAGAAGGCAUGGGUCACC”, which “apparent Kd” value [3] is on record?
**A.** 562 nM

**Q.** What about the “apparent Kd” value [4] of the same sequence?
**A.** 241 nM

**Q.** Which results are given for “UGCUAGAACCUAGGAUAUCCUAGGUUGGUGGUGCUUGGUGACCGGACAUGAGGAUCACCCAUGUAGGAGAAGGAGGUUGCUAAG”?
**A.** apparent Kd [1]: 37.8 nM; apparent Kd [2]: 41.2 nM

**Q.** For “UAGCUUGACGCAGGAUAUCCAAGGCUGAAAUGAGGAGAAGGGCGCCAAACAUGAGGAUCACCCAUGUAUUAUGCAGGGUCCUCG”, which “apparent Kd” value [1] is on record?
**A.** 302 nM

**Q.** What about the “apparent Kd” value [2] of the same sequence?
**A.** 152 nM

Reference: the EternaBench riboswitch data
